Laboratory results from paper PMC12100521 (Chemical Science, 2025).
Where “and” joins values, the source holds several entries; their conditions need not be identical. Identical values can stand only once.

Key:
CYP125MRCA [1] = test: UV-Vis difference-spectrum substrate titration; assay type: binding; settings: read-out: Kd (Hill model), Table 1
CYP125MRCA [2] = test: UV-Vis spin-state; assay type: binding; settings: 30 °C, enzyme ~2 μM
CYP125MRCAAlt [3] = test: UV-Vis spin-state shift binding screen after imidazole treatment; settings: enzyme pre-treated with imidazole (~1.3 mM)
CYP125MRCA [4] = test: In vitro oxidation assay, spinach ferredoxin/ferredoxin reductase/NADPH, GC-MS; assay type: biochemical; settings: substrate 100 μM, enzyme 2 μM, 20 h, room temperature
CYP125A1 [5] = settings: read-out: Kd CYP125A1; cited from earlier work
MmarCYP125A7 = settings: cited from earlier work
CYP125MRCAAlt [6] = test: In vitro oxidation assay, spinach ferredoxin/ferredoxin reductase/NADPH, GC-MS; assay type: biochemical; settings: reconstituted spinach ferredoxin/reductase/NADPH system
How it was run: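 Enzyme (2 μM in the method text) and substrate (100 μM) were equilibrated 3 min at room temperature in oxygenated 50 mM Tris, pH 7.4. Added G6P (5 mM), G6PDH (0.7 U/mL), ferredoxin (4 μM), reductase (0.2 U/mL) and catalase (0.03 mg/mL), then NADPH (1 mM). Ran 20 h, quenched with HCl, octanoic acid internal standard, ethyl acetate extraction, BSTFA/TMCS derivatisation, products assigned by mass spectra and retention times.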

Mtb CYP125A1 = settings: cited from earlier work
CYP125MRCA [7] = assay type: biochemical; settings: 1 : 1 mixture of substrates
[8] = test system: CYP125A1, CYP125A6 and CYP125A7; settings: cited from earlier work
CYP125A1 [9] = settings: cited from earlier work

Structure (SMILES) | Kd (CYP125MRCA [1]) [nM] | Substrate-induced shift of the Soret band (LS to HS) (CYP125MRCA [2]) | Binding detected by shift back to HS peak (CYP125MRCAAlt [3]) | Oxidation by CYP125MRCA (products by GC-MS) (CYP125MRCA [4]) | further results
CC(C)CCC[C@@H](C)[C@H]1CC[C@H]2[C@@H]3CCC4=CC(=O)CC[C@]4(C)[C@H]3CC[C@]12C [cholest-4-en-3-one] | 850 ± 20 | completely shift the Soret band to ∼390 nm | found to bind | able to oxidise | Kd (CYP125A1 [5]): 1180 ± 110 nM; Kd (MmarCYP125A7): 700 ± 400 nM
CC(C)CCC[C@@H](C)[C@H]1CC[C@H]2[C@@H]3C[C@@H]4O[C@@]45C[C@@H](O)CC[C@]5(C)[C@H]3CC[C@]12C [5,6α-epoxycholesterol] | – | Complete or near-complete spin-state shifts | – | – | –
CC(C)CCC[C@@H](C)[C@H]1CC[C@H]2[C@@H]3[C@@H](O)C=C4C[C@@H](O)CC[C@]4(C)[C@H]3CC[C@]12C [7β-hydroxycholesterol] | – | Complete or near-complete spin-state shifts | – | – | –
CC(C)CCC[C@@H](C)[C@H]1CC[C@H]2[C@@H]3CC=C4C[C@@H](O)CC[C@]4(C)[C@H]3CC[C@]12C [cholesterol] | 2000 ± 50 | completely shift the Soret band to ∼390 nm | found to bind | able to oxidise and 26-cholestenoic acid being the major product | Oxidation by CYP125MRCAAlt (products by GC-MS) (CYP125MRCAAlt [6]): able to oxidise cholesterol, albeit with a lower efficiency and 26-hydroxycholesterol being the major product; Kd (CYP125A1 [5]): 110 ± 60 nM; Preference for cholesterol over sitosterol (Mtb CYP125A1): 1.8 fold
CC(C)=CCC[C@@H](C)[C@H]1CC[C@H]2[C@@H]3CC=C4C[C@@H](O)CC[C@]4(C)[C@H]3CC[C@]12C [desmosterol] | – | minimal perturbations of the heme centre | – | – | –
CC(C)[C@@H](C)/C=C/[C@@H](C)[C@H]1CC[C@H]2C3=CC=C4C[C@@H](O)CC[C@]4(C)[C@H]3CC[C@]12C [ergosterol] | – | minimal perturbations of the heme centre | – | – | –
CC(C)CCC[C@@H](C)[C@H]1CC[C@H]2[C@@H]3C(=O)C=C4C[C@@H](O)CC[C@]4(C)[C@H]3CC[C@]12C [7-ketocholesterol] | – | Complete or near-complete spin-state shifts | – | – | –
CC(C)[C@H](C)CC[C@@H](C)[C@H]1CC[C@H]2[C@@H]3CC=C4C[C@@H](O)CC[C@]4(C)[C@H]3CC[C@]12C [campesterol] | 4190 ± 50 | complete shift of the Soret band to the high spin peak at ∼391 nm | – | able to effectively oxidise | –
CC[C@H](/C=C/[C@@H](C)[C@H]1CC[C@H]2[C@@H]3CC=C4C[C@@H](O)CC[C@]4(C)[C@H]3CC[C@]12C)C(C)C [stigmasterol] | 2040 ± 120 | complete shift of the Soret band to the high spin peak at ∼391 nm | – | – | –
CC(C)CCC[C@@H](C)[C@H]1CC[C@H]2[C@@H]3[C@H](O)C=C4C[C@@H](O)CC[C@]4(C)[C@H]3CC[C@]12C [7α-hydroxycholesterol] | – | Complete or near-complete spin-state shifts | – | – | –
CC[C@H](CC[C@@H](C)[C@H]1CC[C@H]2[C@@H]3CCC4=CC(=O)CC[C@]4(C)[C@H]3CC[C@]12C)C(C)C [stigmast-4-en-3-one] | 1610 ± 110 | complete shift of the Soret band to the high spin peak at ∼391 nm | found to bind | – | Preference for stigmast-4-en-3-one versus cholest-4-en-3-one (CYP125MRCA [7]): 3.2 fold
C=C1CC[C@H](O)C/C1=C/C=C1\CCC[C@]2(C)[C@@H]([C@H](C)CCCC(C)C)CC[C@@H]12 [vitamin D3, cholecalciferol] | 1600 ± 220 | complete shift in the Soret band to HS | found to bind | oxidised by CYP125MRCA into four hydroxylation products and one partially underivatised alcohol product | Oxidation by CYP125MRCAAlt (products by GC-MS) (CYP125MRCAAlt [6]): No 25- or 26-hydroxylation activity; Spectral shift in the Soret band [8]: does not induce a spectral shift in the Soret band; Oxidation of vitamin D3 by CYP125A1 (CYP125A1 [9]): does not oxidise
